# The source made the active and inactive calls. No cut-off for these calls is given here.
# How the values were obtained:
# PC-3 = assay: Cytotoxicity against human PC3 cells after 48 hrs by SRB assay; format: functional; conditions: for GI50 / TGI / CC50: PC-3, 48 h; for CC50: read-out: LC50 (the source's name)
# Procedure, shortened: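 PC-3 human prostate cancer cells. Growth measured by sulforhodamine B staining following the NCI protocol. […] Values are means of quadruplicate determinations ± standard error (n = 5).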
# [1] = molecular target: T1, Alpha-1A adrenergic receptor (Rattus norvegicus) (UniProt P43140); assay: Antagonist activity at alpha1A adrenoceptor in Wistar rat prostatic vas deferens assessed as inhibition of (-)-noradrenaline-induced contraction after 30 mins; format: functional, tissue-based
# T1 sequence (whole entry): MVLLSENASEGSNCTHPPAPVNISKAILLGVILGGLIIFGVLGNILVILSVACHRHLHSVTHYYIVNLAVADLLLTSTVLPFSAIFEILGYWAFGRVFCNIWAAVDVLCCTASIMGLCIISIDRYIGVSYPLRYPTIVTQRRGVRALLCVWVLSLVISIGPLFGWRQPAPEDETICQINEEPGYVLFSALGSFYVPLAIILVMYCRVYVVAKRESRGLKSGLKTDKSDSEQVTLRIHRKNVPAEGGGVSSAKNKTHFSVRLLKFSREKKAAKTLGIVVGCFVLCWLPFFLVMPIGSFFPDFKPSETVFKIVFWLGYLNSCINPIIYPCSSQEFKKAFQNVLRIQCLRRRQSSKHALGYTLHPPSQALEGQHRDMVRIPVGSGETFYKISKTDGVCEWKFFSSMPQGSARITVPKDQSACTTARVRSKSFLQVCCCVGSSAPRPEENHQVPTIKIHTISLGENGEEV
# [2] = molecular target: T2, Alpha-1B adrenergic receptor (Rattus norvegicus) (UniProt P15823); assay: Antagonist activity at alpha1B adrenoceptor in Wistar rat spleen assessed as inhibition of (-)-phenylephrine-induced contraction after 30 mins; format: functional, tissue-based
# T2 sequence (whole entry): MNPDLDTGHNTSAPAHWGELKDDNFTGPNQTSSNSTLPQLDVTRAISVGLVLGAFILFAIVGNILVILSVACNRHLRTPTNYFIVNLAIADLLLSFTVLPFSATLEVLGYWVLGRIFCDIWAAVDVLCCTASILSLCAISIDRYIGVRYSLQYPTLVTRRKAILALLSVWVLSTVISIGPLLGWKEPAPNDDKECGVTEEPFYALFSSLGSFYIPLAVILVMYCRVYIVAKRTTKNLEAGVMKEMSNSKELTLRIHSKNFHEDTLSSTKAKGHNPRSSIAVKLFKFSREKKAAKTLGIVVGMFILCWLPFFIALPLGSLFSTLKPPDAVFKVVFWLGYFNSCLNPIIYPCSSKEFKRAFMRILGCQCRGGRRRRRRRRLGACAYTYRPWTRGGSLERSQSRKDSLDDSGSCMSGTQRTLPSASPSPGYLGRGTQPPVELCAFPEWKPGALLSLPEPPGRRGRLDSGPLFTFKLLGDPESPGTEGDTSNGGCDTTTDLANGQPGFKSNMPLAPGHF
# [3] = molecular target: T3, Alpha-1D adrenergic receptor (Homo sapiens, UniProt P25100); assay: Displacement of [3H]prazosin from human cloned alpha1D adrenoceptor expressed in CHO cells; format: cell-based
# T3 sequence (P25100 whole entry): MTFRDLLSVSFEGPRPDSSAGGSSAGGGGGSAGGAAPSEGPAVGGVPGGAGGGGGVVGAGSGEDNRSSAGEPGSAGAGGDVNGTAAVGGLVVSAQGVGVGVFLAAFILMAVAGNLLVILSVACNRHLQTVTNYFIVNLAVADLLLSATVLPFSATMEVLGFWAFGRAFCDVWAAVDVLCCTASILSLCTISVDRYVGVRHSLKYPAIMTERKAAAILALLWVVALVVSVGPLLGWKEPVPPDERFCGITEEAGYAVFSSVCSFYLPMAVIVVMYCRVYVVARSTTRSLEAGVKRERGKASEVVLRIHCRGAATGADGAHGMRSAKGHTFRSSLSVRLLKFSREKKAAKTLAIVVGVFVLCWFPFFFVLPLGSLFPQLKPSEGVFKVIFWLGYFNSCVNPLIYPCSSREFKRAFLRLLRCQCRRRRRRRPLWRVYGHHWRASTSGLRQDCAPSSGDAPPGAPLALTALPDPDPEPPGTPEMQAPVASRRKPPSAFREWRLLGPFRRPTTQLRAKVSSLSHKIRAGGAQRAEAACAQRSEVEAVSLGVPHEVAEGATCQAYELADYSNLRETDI
# Procedure, shortened: (§1)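 [3H]prazosin binding to cloned human α1-adrenoceptor subtypes expressed in CHO cell membranes. Affinity reported as pKi for each subtype.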
# [4] = molecular target: T4, Alpha-1D adrenergic receptor (Rattus norvegicus) (UniProt P23944); assay: Antagonist activity at Alpha-1D adrenoceptor in Wistar rat thoracic aorta assessed as inhibition of (-)-noradrenaline-induced contraction after 30 mins; format: functional, tissue-based
# T4 sequence (whole entry): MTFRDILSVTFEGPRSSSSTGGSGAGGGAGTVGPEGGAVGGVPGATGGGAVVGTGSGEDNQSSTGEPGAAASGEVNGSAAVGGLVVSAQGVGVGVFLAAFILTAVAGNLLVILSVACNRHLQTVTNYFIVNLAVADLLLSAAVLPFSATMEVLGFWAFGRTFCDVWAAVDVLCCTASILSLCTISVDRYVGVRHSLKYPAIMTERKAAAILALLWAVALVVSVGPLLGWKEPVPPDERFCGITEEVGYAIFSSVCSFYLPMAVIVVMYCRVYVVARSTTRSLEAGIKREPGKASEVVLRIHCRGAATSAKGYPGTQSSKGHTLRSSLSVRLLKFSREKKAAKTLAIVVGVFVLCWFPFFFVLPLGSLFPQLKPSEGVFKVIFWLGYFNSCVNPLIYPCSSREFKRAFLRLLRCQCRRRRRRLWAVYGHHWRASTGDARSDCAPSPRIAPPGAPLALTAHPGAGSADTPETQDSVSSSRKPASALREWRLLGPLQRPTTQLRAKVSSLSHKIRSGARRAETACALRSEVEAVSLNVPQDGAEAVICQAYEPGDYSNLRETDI
# [5] = molecular target: T5, Alpha-1B adrenergic receptor (Homo sapiens, UniProt P35368); assay: Displacement of [3H]prazosin from human cloned Alpha-1B adrenoceptor expressed in CHO cells; format: cell-based; procedure, shortened: as §1
# T5 sequence (P35368 whole entry): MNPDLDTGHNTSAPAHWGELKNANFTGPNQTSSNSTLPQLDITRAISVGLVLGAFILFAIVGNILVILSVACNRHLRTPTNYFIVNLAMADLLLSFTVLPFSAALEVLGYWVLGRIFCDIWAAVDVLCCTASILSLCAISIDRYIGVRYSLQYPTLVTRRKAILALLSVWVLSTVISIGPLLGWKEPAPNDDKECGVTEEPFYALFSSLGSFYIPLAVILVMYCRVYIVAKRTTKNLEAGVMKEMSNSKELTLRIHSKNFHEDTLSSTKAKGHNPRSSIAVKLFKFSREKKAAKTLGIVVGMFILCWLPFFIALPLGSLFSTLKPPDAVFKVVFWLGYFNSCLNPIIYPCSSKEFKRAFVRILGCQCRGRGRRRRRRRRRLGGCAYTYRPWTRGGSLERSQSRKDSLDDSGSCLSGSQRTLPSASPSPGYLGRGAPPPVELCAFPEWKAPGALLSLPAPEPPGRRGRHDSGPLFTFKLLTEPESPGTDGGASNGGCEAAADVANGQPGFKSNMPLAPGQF
Compound,GI50 (PC-3) [µM],TGI (PC-3) [µM],CC50 (PC-3) [µM],pKb [1],pKb [2],Ki [3] [µM],pKb [4],Ki [5] [µM],Activity (PC-3)
c1ccc(OCCNC[C@@H]2COC[C@@H](c3ccccc3)O2)cc1 (relative stereo),158,223,> 300,7.21,6.88,0.155,6.38,> 1,–
COc1cccc(OC)c1OCCNC[C@@H]1COC[C@@H](c2ccccc2)O1 (relative stereo),112,199,288,5.8,5.75,> 1,7.11,> 1,–
COc1ccccc1OCCNC[C@@H]1COC[C@@H](c2ccccc2)O1 (relative stereo),199,251,> 300,7.22,7.96,0.0316,7.83,0.302,–
COc1ccccc1OCCNC[C@@H]1COCC(c2ccccc2)(c2ccccc2)O1,6.3,15.4,35.1,6.65,6.86,0.00115,8.32,0.0562,–
c1ccc(OCCNC[C@@H]2CO[C@H](c3ccccc3)CO2)cc1 (relative stereo),190,239,> 300,6.89,6.68,0.355,7.05,> 1,–
COc1cccc(OC)c1OCCNC[C@@H]1COC[C@H](c2ccccc2)O1 (relative stereo),79.4,178,282,6.42,5.84,> 1,6.55,> 1,–
c1ccc(OCCNC[C@@H]2COCC(c3ccccc3)(c3ccccc3)O2)cc1,1,3.9,6.2,6.93,7.84,0.00363,7.6,0.12,–
COc1ccccc1OCCNC[C@@H]1CO[C@H](c2ccccc2)CO1 (relative stereo),199,251,> 300,6.47,6.89,0.0162,6.84,0.263,–
COc1ccccc1OCCNC[C@@H]1CO[C@@H](c2ccccc2)CO1 (relative stereo),30.1,–,–,7.1,7.44,0.0977,7.48,0.282,inactive
COc1ccccc1OCCNC[C@@H]1COC(c2ccccc2)(c2ccccc2)CO1,7.8,16.1,35.8,6.37,6.81,0.102,7.71,0.0741,–
COc1cccc(OC)c1OCCNC[C@@H]1COCC(c2ccccc2)(c2ccccc2)O1,25.1,31.6,35,6.71,6.24,0.0661,7.22,0.324,–
COc1ccccc1OCCNC[C@@H]1COC[C@H](c2ccccc2)O1 (relative stereo),79,158,251,6.57,7.4,0.0437,7.2,0.269,–
c1ccc(OCCNC[C@@H]2COC[C@H](c3ccccc3)O2)cc1 (relative stereo),158,223,281,6.72,7.12,0.0724,6.77,> 1,–
COc1cccc(OC)c1OCCNC[C@@H]1CO[C@@H](c2ccccc2)CO1 (relative stereo),29,–,–,7.21,7.02,> 1,7.26,> 1,inactive
COc1cccc(OC)c1OCCNC[C@@H]1CO[C@H](c2ccccc2)CO1 (relative stereo),199,251,> 300,5.96,6.7,> 1,6.08,> 1,–
COc1cccc(OC)c1OCCNC[C@@H]1COC(c2ccccc2)(c2ccccc2)CO1,19.9,31.6,40,6.08,5.74,0.17,7.38,0.126,–
c1ccc(OCCNC[C@@H]2CO[C@@H](c3ccccc3)CO2)cc1 (relative stereo),177,252,> 300,7,6.97,> 1,6.56,> 1,–
c1ccc(OCCNC[C@@H]2COC(c3ccccc3)(c3ccccc3)CO2)cc1,9.9,19.4,45.2,6.15,6.28,0.126,7.19,0.141,–

# From ChEMBL document CHEMBL1140161, “Structure-activity relationships in 1,4-benzodioxan-related compounds. 9. From 1,4-benzodioxane to 1,4-dioxane ring as a promising template of novel alpha1D-adrenoreceptor antagonists, 5-HT1A full agonists, and cytotoxic agents” (J Med Chem, 2008)
